Results from ChEMBL document CHEMBL1828506, “New fluorine-containing hydrazones active against MDR-tuberculosis” (Eur J Med Chem, 2011).
In brackets after ≈: the same amount, converted by molar mass.

Key:
[1] = tested on: Mycobacterium tuberculosis; experiment: Antimycobacterial activity against multidrug-resistant Mycobacterium tuberculosis A8 241 after 28 days by colony forming unit determination; assay type: functional; conditions: A8 241, 672 h
How it was run: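 Compounds added to Sula liquid medium as DMSO solutions (DMSO at most 2%), incubated at 37 °C for 28 days. MIC is the lowest concentration giving visible growth inhibition. Activity was confirmed by CFU counts after subculture onto drug-free Löwenstein-Jensen solid medium.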

[2] = Selectivity index, ratio of IC50 for human HepG2 cells to MIC for multidrug-resistant Mycobacterium tuberculosis A8 241; assay type: functional

SMILES | MIC [1] | Selectivity Index [2]
O=C(N/N=C/Nc1ccc(C(=O)O)c(O)c1)c1ccc(C(F)(F)F)cc1 | 0.5 µg/mL (≈ 1.36 µM) | 
O=C(N/N=C/Nc1ccc(C(=O)O)c(O)c1)c1cccc(C(F)(F)F)c1 | 0.5 µg/mL (≈ 1.36 µM) | 
O=C(N/N=C/Nc1ccc(C(=O)O)c(O)c1)c1ccc(F)cc1 | 0.5 µg/mL (≈ 1.58 µM) | 
O=C(N/N=C/Nc1ccc(C(=O)O)c(O)c1)c1cccc(F)c1 | 0.5 µg/mL (≈ 1.58 µM) | 592.64
O=C(O)c1ccc(N/C=N/NC(=O)c2ccccc2F)cc1O | 0.5 µg/mL (≈ 1.58 µM) | 767.77
O=C(N/N=C/N1CCN(c2cc3c(cc2F)c(=O)c(C(=O)O)cn3C2CC2)CC1)c1ccc(C(F)(F)F)cc1 | 0.5 µg/mL (≈ 0.917 µM) | 378.41
O=C(N/N=C/N1CCN(c2cc3c(cc2F)c(=O)c(C(=O)O)cn3C2CC2)CC1)c1cccc(C(F)(F)F)c1 | 0.5 µg/mL (≈ 0.917 µM) | 351.15
O=C(N/N=C/N1CCN(c2cc3c(cc2F)c(=O)c(C(=O)O)cn3C2CC2)CC1)c1ccc(F)cc1 | 0.5 µg/mL (≈ 1.01 µM) | 1268.58
O=C(N/N=C/N1CCN(c2cc3c(cc2F)c(=O)c(C(=O)O)cn3C2CC2)CC1)c1cccc(F)c1 | 0.5 µg/mL (≈ 1.01 µM) | 804.76
CCn1cc(C(=O)O)c(=O)c2cc(F)c(N3CCN(/C=N/NC(=O)c4ccc(C(F)(F)F)cc4)CC3)cc21 | 5 µg/mL (≈ 9.37 µM) | 3.98
CCn1cc(C(=O)O)c(=O)c2cc(F)c(N3CCN(/C=N/NC(=O)c4cccc(F)c4)CC3)cc21 | 5 µg/mL (≈ 10.3 µM) | 38
Nc1ccc(C(=O)O)c(O)c1 [AMINOSALICYLIC ACID] | 0.25 µg/mL (≈ 1.63 µM) | 
O=C(O)c1cn(C2CC2)c2cc(N3CCNCC3)c(F)cc2c1=O [CIPROFLOXACIN] | 1.5 µg/mL (≈ 4.53 µM) | 110.37
NNC(=O)c1ccncc1 [ISONIAZID] | 1 µg/mL (≈ 7.29 µM) | 
CCn1cc(C(=O)O)c(=O)c2cc(F)c(N3CCNCC3)cc21 [NORFLOXACIN] | 10 µg/mL (≈ 31.3 µM) | 15.87
